Assay results as given in ChEMBL document CHEMBL1156107, “Synthesis of new alkylaminooxysterols with potent cell differentiating activities: identification of leads for the treatment of cancer and neurodegenerative diseases” (J Med Chem, 2009).
Calls of active or inactive are those of the source. The rule behind the calls is not given here.

Experiments:
P19 [1] = assay: Cytotoxicity against mouse P19 cells after 3 days by trypan blue exclusion assay; assay type: functional, cell-based
Method in brief: (§1)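 U937 and P19 cells treated with compound. Cell death scored by trypan blue exclusion, with cells scraped, suspended in 0.25% w/v trypan blue in PBS and counted in a Malassez cell. IC50 is the concentration giving 50% cytotoxicity.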

P19 [2] = assay: Induction of dendrite out growth in IL-4/GMCSF-stimulated mouse P19 cells assessed as dendrite length at 100 nM after 48 hrs by light microscopy; assay type: functional
Homo sapiens = species on record: Homo sapiens; assay: Plasma concentration healthy human; assay type: ADME, organism-based; conditions: in vivo
U-937 [3] = assay: Cytotoxicity against human U937 cells after 3 days by trypan blue exclusion assay; assay type: functional, cell-based; method in brief: as §1
U-937 [4] = assay: Induction of dendrite out growth in IL-4/GMCSF-stimulated human U937 cells assessed as dendrite length at 100 nM after 48 hrs by light microscopy; assay type: functional
Method in brief: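 U937 cells at 1.1 × 10⁶ cells/mL were primed with 10 ng/mL PMA for 48 h in RPMI with 10% heat-inactivated serum. Adherent cells were then given 100 ng/mL IL-4 plus 100 ng/mL GM-CSF or 100 nM compound for 48 h. Dendrite length scored by light microscopy, from none to over 100 μm with a contact network.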

[5] = Mus musculus, P19, 72 h, read-out: IC50
[6] = Homo sapiens, U-937, 72 h, read-out: IC50

Compound | IC50 (P19 [1]; p19) | Activity (P19 [2]) | concentration (Homo sapiens) [nM] | IC50 (U-937 [3]; u-937) | Activity (U-937 [4]) | IC50 (P19 [1]; [5]) [nM] | IC50 (U-937 [3]; [6]) [nM]
CC(C)CCC[C@@H](C)[C@H]1CC[C@H]2[C@@H]3C[C@H]4O[C@]45C[C@@H](O)CC[C@]5(C)[C@H]3CC[C@]12C | Not Active | inactive | 1 | Not Active | inactive |  | 
CC[C@H](CC[C@@H](C)[C@H]1CC[C@H]2[C@@H]3C[C@@H]4O[C@@]45C[C@@H](O)CC[C@]5(C)[C@H]3CC[C@]12C)C(C)C | Not Active | inactive |  | Not Active | inactive |  | 
CCCC(=O)O[C@H]1CC[C@]2(C)[C@H]3CC[C@]4(C)[C@@H]([C@H](C)CCCC(C)C)CC[C@H]4[C@@H]3C[C@@H]3O[C@@]32C1 | Not Active | inactive |  | Not Active | inactive |  | 
CC(C)CCC[C@@H](C)[C@H]1CC[C@H]2[C@@H]3CC=C4C[C@@H](O)CC[C@]4(C)[C@H]3CC[C@]12C [CHOLESTEROL] | Not Active | inactive |  | Not Active | inactive |  | 
CC(C)CCC[C@@H](C)[C@H]1CC[C@H]2C3=C[C@@H](NCCCCNCCCN)[C@@]4(O)C[C@@H](O)CC[C@]4(C)[C@H]3CC[C@]12C | Not Active | 50 um |  | Not Active | <5 um |  | 
CC(C)CCC[C@@H](C)[C@H]1CC[C@H]2C3=C[C@@H]4O[C@@]45C[C@@H](O)CC[C@]5(C)[C@H]3CC[C@]12C | Not Active | inactive |  | Not Active | inactive |  | 
CC(C)CCC[C@@H](C)[C@H]1CC[C@H]2[C@@H]3C[C@@H]4O[C@@]45C[C@@H](O)CC[C@]5(C)[C@H]3CC[C@]12C | Not Active | inactive | 1 | Not Active | inactive |  | 
C[C@]12CC[C@H]3[C@@H](C[C@@H]4O[C@@]45C[C@@H](O)CC[C@]35C)[C@@H]1CC[C@@H]2O | Not Active | inactive |  | Not Active | inactive |  | 
CC[C@H](CC[C@@H](C)[C@H]1CC[C@H]2[C@@H]3C[C@@H](NCCc4c[nH]cn4)[C@@]4(O)C[C@@H](O)CC[C@]4(C)[C@H]3CC[C@]12C)C(C)C |  | 50 um |  |  | 50 um | 2500 | 1100
CC(=O)O[C@H]1CC[C@]2(C)[C@H]3CC[C@]4(C)[C@@H]([C@H](C)CCCC(C)C)CC[C@H]4[C@@H]3C[C@@H]3O[C@@]32C1 | Not Active | inactive |  | Not Active | inactive |  | 
CCCC(=O)O[C@H]1CC[C@]2(C)[C@H]3CC[C@]4(C)[C@@H]([C@H](C)CCCC(C)C)CC[C@H]4[C@@H]3C[C@@H](NCCc3c[nH]cn3)[C@@]2(O)C1 |  | inactive |  |  | inactive | 9400 | 8200
CC(=O)O[C@H]1CC[C@]2(C)[C@H]3CC[C@]4(C)[C@@H]([C@H](C)CCCC(C)C)CC[C@H]4[C@@H]3C[C@@H](NCCc3c[nH]cn3)[C@@]2(O)C1 |  | 50 um |  |  | 50 um | 2500 | 900
NCCCCNCCCN [SPERMIDINE] | Not Active | inactive |  | Not Active | inactive |  | 
